# Experimental data from different studies.
# Lines come from different studies, so protocols differ.
# Target: Tyrosine-protein kinase ABL2 (ABL2, Homo sapiens, UniProt P42684)
Compound,observed,action,method,concentration,quantity,result
CC#CC(=O)N1CCC[C@H]1c1nc(-c2ccc(C(=O)Nc3ccccn3)cc2)c2c(N)nccn12,enzyme activity,inhibitor,,1 µM,inhibition,10%
COc1ccc2[nH]c3c4[nH]c5ccc(OC)cc5c4c4c(c3c2c1)C(=O)NC4=O,binding,,competition with immobilised ligand,1 µM,remaining binding,82%
COc1ccc2oc(-c3ccc4nc(N)oc4c3)c/c(=N\c3ccccc3NC(=O)CCN)c2c1,binding,,,1 µM,remaining binding,101%
CO[C@@H]1[C@H](N(C)C(=O)c2ccccc2)C[C@H]2O[C@]1(C)n1c3ccccc3c3c4c(c5c6ccccc6n2c5c31)C(=O)NC4,enzyme activity,inhibitor,,1 µM,inhibition,17%
C#Cc1cc(-c2cc(Nc3nc(N[C@@H](C)c4ccc(F)cn4)ncc3Cl)n[nH]2)ccc1C=O,enzyme activity,inhibitor,,0.2 µM,inhibition,26.4%
CCCCC(=O)Nc1ccc(-c2ccc3ncn(CCC)c(=O)c3c2)cn1,binding,,competition with immobilised ligand,0.5 µM,remaining binding,100%
Cc1ccc(NC(=O)c2ccnc(C(F)(F)F)c2)cc1-c1cc(OCCO)nc(N2CCOCC2)c1,binding,,competition with immobilised ligand,1 µM,remaining binding,99%
C1=C/COCc2cc(ccc2OCCN2CCCC2)Nc2nccc(n2)-c2cccc(c2)COC/1,binding,,,0.1 µM,remaining binding,74%
